# Screens deposited in PubChem by The Scripps Research Institute Molecular Screening Center.
# Only some compounds are listed: those with a hit (about 0.74% of all), similar ones and a draw of the others.
# ASAP1 inh: ASAP1 ArfGAP inhibition. Q9ULH1. ASAP1-stimulated ARF1 GTP hydrolysis, GDP FP detection. inhibition, % at 16.5 µM. actives 0.19% (n = 360,000). AID 624377; in the data active means inhibition above about 25%;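 further: 0% = vehicle with enzyme and substrate and 100% = no enzyme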
# Tn6 DDE FP: inhibitors of Tn6 peptide binding to human fibrin DD(E); inhibition, % at 8.3 µM; Fibrin DD(E) TRITC-Tn6 fluorescence polarization displacement; P02675; actives 0.21% (n = 370,000);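 active means inhibition above a per-campaign cutoff: mean of compounds within control limits plus 3 SD, cut at about 15% in these data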;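 further: 0% = median of all compound wells on the plate and 100% = blocking peptide control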
# Target sequence (P02675 whole entry, looked up): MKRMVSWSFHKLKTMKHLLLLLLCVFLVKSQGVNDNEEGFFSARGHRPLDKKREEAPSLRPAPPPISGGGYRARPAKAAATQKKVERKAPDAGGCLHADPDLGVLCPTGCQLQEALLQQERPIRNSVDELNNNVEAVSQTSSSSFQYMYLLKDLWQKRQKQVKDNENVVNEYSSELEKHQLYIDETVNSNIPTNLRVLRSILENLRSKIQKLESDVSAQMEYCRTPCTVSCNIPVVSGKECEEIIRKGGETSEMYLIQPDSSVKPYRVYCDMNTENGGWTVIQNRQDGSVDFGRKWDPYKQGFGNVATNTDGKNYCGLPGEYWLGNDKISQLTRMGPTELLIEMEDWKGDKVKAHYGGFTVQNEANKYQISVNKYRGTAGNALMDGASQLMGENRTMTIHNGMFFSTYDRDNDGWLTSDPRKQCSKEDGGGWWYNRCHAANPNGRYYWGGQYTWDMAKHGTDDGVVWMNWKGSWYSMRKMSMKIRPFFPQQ
# ARFGAP1 inh: rat ARFGAP1 inhibition; Q62848; Arfgap1-stimulated ARF1 GTP hydrolysis, GDP FP detection; AID 651572; actives 0.26% (n = 360,000); inhibition, % at 16.5 µM;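 active means inhibition above a per-plate limit, mean inhibition of low control wells plus 3 SD, cut at about 25% in these data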;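 further: 0% = DMSO wells with enzyme and 100% = wells lacking Arfgap1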
# Target sequence (Q62848 1-136 limits assumed): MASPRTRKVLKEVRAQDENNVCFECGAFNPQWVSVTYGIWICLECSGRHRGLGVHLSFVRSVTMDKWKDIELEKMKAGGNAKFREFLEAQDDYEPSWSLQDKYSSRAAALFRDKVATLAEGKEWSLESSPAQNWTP
#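 Assay system: purified rat His6-Arfgap1 residues 1-136 (GAP domain); Reagent: human Δ17 ARF1 bound to GTP; Dosing: 16.5 µM single point, 1.26% DMSO; Times: GTP hydrolysis reaction 2 h at 25 °C; Signal: FP, GDP Alexa 633 tracer displaced from anti-GDP antibody, 620/688 nm; Measure: % inhibition from polarization.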
# Tn7 DDE FP: disrupts Tn7 cyclic peptide binding to fibrin D-Dimer-E complex; P02675; FP displacement of FITC-Tn7 peptide from fibrin DD(E); 0% = median of compound wells per plate; inhibition, % at 8.3 µM; actives 0.13% (n = 370,000); AID 720508;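 active means inhibition above the mean of compounds falling within the control limits plus 3 SD of them, cut at about 14% in these data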;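 further: 0% = plate median of compound wells and 100% = 10 µM Aha-Tn7 peptide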
#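 system = human fibrin DD(E) protein | quantity = DD(E) 2 µM final | medium = Tris/NaCl/CaCl2 buffer, pH 7.8 | also added = labelled Tn7 tracer, 0.1 µM | compound dosing = single point at 8.3 µM | timing = compound with protein 10 min, then 3 h after probe, room temperature | signal = FP measurement | benchmarks = Aha-Tn7 high control | repeats = one replicate per compound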
# ASAP1 inh confirm: ASAP1 inhibition confirmed; shares compounds with ASAP1 inh; ASAP1-stimulated Arf1 GTPase, GDP fluorescence polarization; inhibition, % at 16.5 µM; actives 37% (n = 620); AID 624431;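 active means mean inhibition over triplicates exceeds the hit threshold derived for the earlier primary screening run, cut at about 25% in these data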
# ARFGAP1 confirm: rat ARFGAP1 inhibition, confirmed; shares compounds with ARFGAP1 inh; actives 30% (n = 890); inhibition, % at 16.5 µM; ARFGAP1-stimulated ARF1 GTP hydrolysis, GDP tracer FP; AID 651608;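 active means average inhibition over triplicates above the hit cutoff set in the earlier primary screen, cut at about 25% in these data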;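 further: 0% = Arfgap1 plus ARF1-GTP with DMSO and 100% = wells lacking Arfgap1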
# Active calls of the source: *; . = not tested or not shown; + = active, no number.
SMILES,ASAP1 inh,Tn6 DDE FP,ARFGAP1 inh,Tn7 DDE FP,ASAP1 inh confirm,ARFGAP1 confirm
CC(CCN1CCC(C(O)(c2ccccc2)c2ccccc2)CC1)Oc1ccc(OC(F)(F)F)cc1 (stereo unspecified),.,4.1,.,5.8,.,.
CCC[C@H]1[C@@H](NS(=O)(=O)c2ccccc2[N+](=O)[O-])CC[C@@]23CCCN2C(=O)CCC[C@@H]13,.,-3.0,.,-2.0,.,.
CCCC1CCC2(CC1)CCC2OC(=S)Nc1ccccc1 (stereo unspecified),.,1.4,.,0.1,.,.
O=C(COC(=O)c1ccc(Sc2ncn[nH]2)c([N+](=O)[O-])c1)Nc1ccc(Cl)c(Cl)c1,.,-3.6,.,4.2,.,.
CN(c1ccc(OCC(=O)Nc2ccc(S(N)(=O)=O)cc2)cc1)S(=O)(=O)c1ccc(F)cc1,4.2,-6.9,13.5,-1.4,.,.
COc1cccc(/C=C2/Sc3ccc(C(=O)NCCN4CCCCCC4)cc3NC2=O)c1,31.1*,-9.4,29.0*,-3.3,35.8*,37.2*
CC(C(=O)N(C)C1CCS(=O)(=O)C1)N1C(=O)/C(=C/c2ccc(F)cc2)SC1=S (stereo unspecified),10.9,-3.4,11.4,-5.3,.,.
O=C(Nc1cccc(-c2cn3ccccc3n2)c1)c1cc2ccccc2oc1=O,35.6*,4.9,47.0*,3.1,62.1*,72.3*
COc1ccc(/C=N\NC(=O)c2ccc([N+](=O)[O-])c(C)c2)cc1COc1ccccc1C(N)=O,47.4*,1.1,78.5*,-4.0,87.8*,122.9*
Clc1ccccc1-c1nn2c(-c3cc(-c4ccccc4)n[nH]3)nnc2s1,.,-4.1,.,-3.8,.,.
Fc1ccc(Nc2cncc(-c3ccsc3)c2)cc1Cl,39.1*,8.6,28.5*,5.0,13.6,5.0
COc1cc(C#Cc2c(-c3cncn3C)n(C)c3ccc(-c4ccc(OC)c(OC)c4)cc23)cc(OC)c1,5.0,1.6,7.8,2.5,.,.
COc1ccc(/C=N/NC(=O)c2cc3c(ccc4ccccc43)o2)cc1OC,102.1*,-8.9,75.6*,2.5,114.9*,82.0*
O=C(N/N=C/c1ccc(Cl)c([N+](=O)[O-])c1)c1ccc2c(c1)OCCO2,82.5*,-4.0,65.5*,8.7,103.7*,99.2*
CSc1cc(-c2ccccc2)n(C)c(=O)c1C#N,1.6,-2.5,6.0,3.3,.,.
O=C(Nc1nnc(-c2ccc3c(c2)OCCO3)o1)c1ccc(Cc2ccccc2)cc1,133.0*,9.9,92.5*,0.0,138.8*,155.3*
Cc1cccc(NC(=O)Cn2cnc3c(oc4ccccc43)c2=O)c1C,32.6*,-1.0,29.1*,-4.4,48.9*,59.2*
Cc1cc([N+](=O)[O-])c(C)cc1-c1ccc(/C=N/NC(=O)Cn2nnnc2N)o1,64.6*,2.3,67.0*,5.2,1.0,35.1*
CCCCN(CC)CCCNC(=O)c1cc2c(-c3ccc(OC)c(OC)c3)nn(C)c2s1,34.2*,-6.7,26.5*,-4.8,72.4*,74.1*
COc1cccc(OC)c1-c1nn2c(-c3cc(-c4ccccc4)n[nH]3)nnc2s1,129.4*,4.7,130.1*,-6.4,167.4*,182.5*
COc1ccc(-n2nnnc2SCC(=O)c2ccc3c(c2)OCCO3)c(OC)c1,52.7*,-5.6,59.1*,4.1,50.6*,134.9*
CN(Cc1ccccc1F)C(=O)CN1c2cccc3cccc(c23)S1(=O)=O,29.9*,-5.3,29.0*,-5.5,41.0*,50.5*
c1ccc(-n2c(SCc3cccc4ccccc34)nnc2-c2ccccn2)cc1,.,8.7,.,-3.1,.,.
COC(=O)C1CN(Cc2cn(Cc3ccc(F)cc3)nn2)CCS(=O)(=O)N1Cc1ccc(F)cc1 (stereo unspecified),.,2.5,.,-5.3,.,.
C#CCn1c(=NC(=O)c2ccccc2[N+](=O)[O-])sc2cc(S(C)(=O)=O)ccc21,-4.7,6.2,-2.4,8.0,.,.
SMILES,ASAP1 inh,Tn6 DDE FP,ARFGAP1 inh,Tn7 DDE FP,ASAP1 inh confirm,ARFGAP1 confirm
O=C1c2cccnc2-c2ncccc21,-6.6,-2.9,-3.2,-2.0,.,.
COc1ccc([N+](=O)[O-])cc1NC(=O)c1ccc(Br)s1,38.0*,9.2,36.1*,-1.2,53.7*,67.8*
Nc1ccc2nc(-c3cccc(-c4nc5ccc(N)cc5[nH]4)n3)[nH]c2c1,+,-41.5,+,6.1,+,+
C=CCN1[C@@H](C)COc2cc(F)ccc2S1(=O)=O,.,-3.5,.,3.7,.,.
Cc1ccc2nc(SCC(=O)N3CCC(C)CC3)nc(=O)n2c1,36.8*,-1.3,62.0*,-5.2,42.9*,69.2*
O=C(Nc1ccc(-c2cc3ccccc3oc2=O)c(Cl)c1)c1cccnc1,46.0*,3.4,62.5*,-4.1,58.7*,81.7*
Cc1ccccc1NC(=O)Cn1cnc2c(oc3ccccc32)c1=O,-19.9,-2.1,-10.6,2.6,.,.
CN1C2=NC(c3ccccc3)CC(=O)N2/C(=C\c2ccccc2)C1c1ccccc1C(F)(F)F (stereo unspecified),.,3.5,.,7.4,.,.
CCCc1nc2ccccc2c(C(=O)OCC(=O)Nc2ccc(S(=O)(=O)N3CCOCC3)cc2)c1CC,3.7,-6.7,9.1,-4.9,.,.
O=c1[nH]c(Nc2ccccc2Cl)cc2ccccc12,47.9*,-4.0,29.2*,3.5,7.8,4.8
CCN1CCN(Cc2ccc(NC(=O)c3ccc(C)c(NC(=O)c4c[nH]c5cc(C(F)(F)F)ccc5c4=O)c3)cc2C(F)(F)F)CC1,43.2*,12.2,44.8*,5.9,53.1*,69.9*
CC(=O)Nc1ccc(C(CCCc2ccccc2)C2=CCCCC2)cc1 (stereo unspecified),.,-1.2,.,-11.6,.,.
CCOc1ccc2nc(NC(=O)c3cccc(N4C(=O)CCC4=O)c3)sc2c1,0.7,-3.8,8.0,0.0,.,.
Cc1cccc(/C=C2/Sc3ccc(C(=O)NCCN4CCCC4)cc3NC2=O)c1,-1.4,-11.4,7.2,0.2,.,.
COc1ccc(-n2c(SCC(=O)NNC(=S)Nc3ccccc3)nc3ccccc3c2=O)cc1,.,-4.5,.,5.3,.,.
COc1ccc(/C=N\NC(=O)c2cc3c(ccc4ccccc43)o2)cc1O,72.5*,-3.1,27.9*,-2.4,95.7*,75.9*
CCN1CCN(Cc2ccc(NC(=O)c3cc(NC(=O)c4cncc(-c5cccs5)c4)cc(OC)c3)cc2C(F)(F)F)CC1,37.4*,-8.7,52.0*,-0.7,81.6*,91.6*
Cc1cc(N2CCN(C)CC2)nc2ccc(NC(=O)c3cccnc3Cl)cc12,49.5*,-4.6,29.1*,0.9,25.4*,27.7*
O=C(COc1ccc2oc(-c3ccco3)cc(=O)c2c1)N1CCCCC1,32.3*,3.1,80.5*,-2.4,41.6*,71.6*
CN1C(=O)c2cc(NC(=O)Nc3ccccc3)ccc2OC[C@H]2O[C@@H](CC(=O)NC3CCC3)CC[C@@H]21,.,-3.9,.,-3.9,.,.
O=C(Nc1cccc(-c2cnc3ccccc3n2)c1)c1cccc(NC(=O)c2ccco2)c1,101.8*,-2.0,100.7*,4.4,90.7*,126.5*
